In assay [1] the target is Tyrosine-protein kinase Lyn (Homo sapiens, UniProt P07948). The experiment in a line: Inhibition of LYN at 30 uM by microfluidic mobility shift assay. Summed up: (§1)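 Single-concentration screen, singlicate, 30 uM final (diluted from 1 mM DMSO solutions), fluorescently tagged peptide substrate appropriate to each kinase, ATP at apparent Km for each protein. Phosphorylated and unphosphorylated peptides separated electrophoretically; conversion is the phosphorylated peak area over the sum of both peaks. No-inhibitor and no-ATP controls; H89 reference on each plate.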

Assay [2] concerns the target Tyrosine-protein kinase Lck (Homo sapiens, UniProt P06239). The experiment in a line: Inhibition of LCK at 30 uM by microfluidic mobility shift assay. Summed up: as §1
Assay [3] in a line: Inhibition of PKA at 30 uM by microfluidic mobility shift assay. Summed up:
as §1

The target of assay [4] is Proto-oncogene tyrosine-protein kinase Src (Homo sapiens, UniProt P12931). As to the kind of experiment: Inhibition of SRC at 30 uM by microfluidic mobility shift assay. Summed up: as §1
The target of assay [5] is RAC-beta serine/threonine-protein kinase (Homo sapiens) (UniProt P31751). The experiment in a line: Inhibition of AKT2 at 30 uM by microfluidic mobility shift assay. In a few lines: as §1
Assay [6] addresses Mitogen-activated protein kinase 1 (Homo sapiens) (UniProt P28482). The experiment in a line: Inhibition of ERK2 at 30 uM by microfluidic mobility shift assay. Summed up:
as §1

Assay [7] addresses Mitogen-activated protein kinase 3 (Homo sapiens) (UniProt P27361). The experiment in a line: Inhibition of ERK1 at 30 uM by microfluidic mobility shift assay. In a few lines: as §1
In assay [8] the target is Tyrosine-protein kinase Fyn (Homo sapiens, UniProt P06241). The experiment in a line: Inhibition of FYN at 30 uM by microfluidic mobility shift assay. Summed up: as §1
Assay [9] deals with Ribosomal protein S6 kinase alpha-5 (Homo sapiens) (UniProt O75582). The experiment in a line: Inhibition of MSK1 at 30 uM by microfluidic mobility shift assay. In a few lines:
as §1

For assay [10], the target named is Glycogen synthase kinase-3 beta (Homo sapiens) (UniProt P49841). The experiment in a line: Inhibition of GSK3B at 30 uM by microfluidic mobility shift assay. Summed up:
as §1

Assay [11] deals with Serine/threonine-protein kinase Chk2 (Homo sapiens, UniProt O96017). As to the kind of experiment: Inhibition of CHK2 at 30 uM by microfluidic mobility shift assay. In a few lines:
as §1

The target of assay [12] is Ribosomal protein S6 kinase alpha-1 (Homo sapiens) (UniProt Q15418). The experiment in a line: Inhibition of RSK1 at 30 uM by microfluidic mobility shift assay. Summed up: as §1
Assay [13] has as its target T1, Aurora kinase A (Homo sapiens) (UniProt O14965).
T1 sequence (whole entry): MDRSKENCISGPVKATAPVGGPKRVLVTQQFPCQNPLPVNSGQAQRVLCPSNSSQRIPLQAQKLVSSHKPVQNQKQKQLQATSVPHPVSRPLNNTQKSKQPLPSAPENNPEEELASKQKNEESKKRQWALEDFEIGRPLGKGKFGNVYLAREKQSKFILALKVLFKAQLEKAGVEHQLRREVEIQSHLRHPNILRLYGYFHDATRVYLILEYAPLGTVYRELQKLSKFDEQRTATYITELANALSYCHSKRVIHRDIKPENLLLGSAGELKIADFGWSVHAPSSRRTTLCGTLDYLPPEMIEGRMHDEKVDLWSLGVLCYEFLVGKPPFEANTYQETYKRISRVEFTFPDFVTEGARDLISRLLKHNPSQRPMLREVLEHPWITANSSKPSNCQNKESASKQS
The experiment in a line: Inhibition of AurA at 30 uM by microfluidic mobility shift assay. Summed up:
as §1

Assay [14] has as its target Tyrosine-protein kinase ABL1 (Homo sapiens, UniProt P00519). As to the kind of experiment: Inhibition of ABL at 30 uM by microfluidic mobility shift assay. In a few lines:
as §1

The target in assay [15] is Mitogen-activated protein kinase 14 (Homo sapiens, UniProt Q16539). As to the kind of experiment: Inhibition of p38alpha at 30 uM by microfluidic mobility shift assay. In a few lines:
as §1

In assay [16] the target is T2, Protein kinase C zeta type (Homo sapiens) (UniProt Q05513).
T2 sequence (whole entry): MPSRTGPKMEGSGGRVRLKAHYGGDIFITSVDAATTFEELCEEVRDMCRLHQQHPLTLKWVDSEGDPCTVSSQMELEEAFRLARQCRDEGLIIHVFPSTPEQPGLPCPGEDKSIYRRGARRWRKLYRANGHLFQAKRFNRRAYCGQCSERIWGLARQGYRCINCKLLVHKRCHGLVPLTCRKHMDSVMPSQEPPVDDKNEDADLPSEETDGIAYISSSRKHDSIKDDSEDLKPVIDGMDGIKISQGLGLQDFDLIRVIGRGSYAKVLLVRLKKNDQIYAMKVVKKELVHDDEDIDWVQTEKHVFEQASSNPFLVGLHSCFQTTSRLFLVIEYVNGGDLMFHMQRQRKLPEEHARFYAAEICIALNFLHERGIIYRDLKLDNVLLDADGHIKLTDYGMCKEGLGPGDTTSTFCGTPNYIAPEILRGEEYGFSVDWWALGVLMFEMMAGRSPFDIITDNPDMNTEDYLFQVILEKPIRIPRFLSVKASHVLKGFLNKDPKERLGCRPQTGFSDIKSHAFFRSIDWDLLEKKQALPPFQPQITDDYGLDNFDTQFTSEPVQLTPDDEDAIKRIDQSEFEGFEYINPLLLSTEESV
As to the kind of experiment: Inhibition of PKCz at 30 uM by microfluidic mobility shift assay. In a few lines: as §1

Assay [17] has as its target RAC-alpha serine/threonine-protein kinase (Homo sapiens) (UniProt P31749). The experiment in a line: Inhibition of AKT1 at 30 uM by microfluidic mobility shift assay. Summed up: as §1
Assay [18] concerns the target MAP kinase-activated protein kinase 2 (Homo sapiens, UniProt P49137). As to the kind of experiment: Inhibition of MAPKAPK2 at 30 uM by microfluidic mobility shift assay. Summed up: as §1

Consider eight compounds from ChEMBL document CHEMBL1811853, “Design and evaluation of 3-aminopyrazolopyridinone kinase inhibitors inspired by the natural product indirubin” (Bioorg Med Chem, 2011).

The structures appear in SMILES notation.

Chain of RAC-beta serine/threonine-protein kinase (Homo sapiens) (P31751 whole entry): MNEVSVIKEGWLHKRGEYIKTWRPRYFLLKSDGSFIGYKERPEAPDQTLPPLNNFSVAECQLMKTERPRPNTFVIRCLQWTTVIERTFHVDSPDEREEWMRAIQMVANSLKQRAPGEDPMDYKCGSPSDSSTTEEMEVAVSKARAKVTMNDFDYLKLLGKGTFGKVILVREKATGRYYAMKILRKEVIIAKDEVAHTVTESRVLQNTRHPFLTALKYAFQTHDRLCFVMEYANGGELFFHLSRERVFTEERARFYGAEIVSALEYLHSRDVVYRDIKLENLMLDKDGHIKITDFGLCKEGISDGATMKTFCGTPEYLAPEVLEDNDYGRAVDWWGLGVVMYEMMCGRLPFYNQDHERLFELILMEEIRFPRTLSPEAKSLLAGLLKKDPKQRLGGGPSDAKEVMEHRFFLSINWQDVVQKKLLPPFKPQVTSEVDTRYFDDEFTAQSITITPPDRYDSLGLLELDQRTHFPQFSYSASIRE
Chain of Mitogen-activated protein kinase 14 (Q16539 whole entry): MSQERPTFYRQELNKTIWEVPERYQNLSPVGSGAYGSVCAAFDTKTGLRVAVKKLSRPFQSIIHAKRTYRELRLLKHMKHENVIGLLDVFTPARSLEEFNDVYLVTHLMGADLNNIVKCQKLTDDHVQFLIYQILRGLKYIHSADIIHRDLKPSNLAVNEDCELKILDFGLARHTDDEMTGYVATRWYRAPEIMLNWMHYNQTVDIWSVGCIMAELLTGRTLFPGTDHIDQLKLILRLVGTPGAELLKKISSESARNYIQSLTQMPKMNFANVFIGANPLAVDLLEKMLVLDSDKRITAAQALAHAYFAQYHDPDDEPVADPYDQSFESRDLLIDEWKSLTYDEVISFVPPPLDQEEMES
Chain of Tyrosine-protein kinase Fyn (P06241 2-537 limits assumed): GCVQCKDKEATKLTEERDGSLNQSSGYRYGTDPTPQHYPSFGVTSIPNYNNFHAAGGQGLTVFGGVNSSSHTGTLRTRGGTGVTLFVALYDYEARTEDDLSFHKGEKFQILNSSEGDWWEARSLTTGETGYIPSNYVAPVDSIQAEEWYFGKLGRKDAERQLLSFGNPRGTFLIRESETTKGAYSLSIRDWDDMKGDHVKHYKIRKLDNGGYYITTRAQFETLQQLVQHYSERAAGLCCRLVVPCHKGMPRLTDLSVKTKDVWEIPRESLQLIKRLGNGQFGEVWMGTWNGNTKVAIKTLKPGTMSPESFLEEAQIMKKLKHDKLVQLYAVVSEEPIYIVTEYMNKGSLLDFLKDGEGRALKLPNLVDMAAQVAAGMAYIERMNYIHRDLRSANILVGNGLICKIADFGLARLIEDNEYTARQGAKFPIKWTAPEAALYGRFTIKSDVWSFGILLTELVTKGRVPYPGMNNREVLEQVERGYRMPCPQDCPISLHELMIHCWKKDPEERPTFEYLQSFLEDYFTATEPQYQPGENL
Chain of Tyrosine-protein kinase Lyn (P07948 2-512 limits assumed): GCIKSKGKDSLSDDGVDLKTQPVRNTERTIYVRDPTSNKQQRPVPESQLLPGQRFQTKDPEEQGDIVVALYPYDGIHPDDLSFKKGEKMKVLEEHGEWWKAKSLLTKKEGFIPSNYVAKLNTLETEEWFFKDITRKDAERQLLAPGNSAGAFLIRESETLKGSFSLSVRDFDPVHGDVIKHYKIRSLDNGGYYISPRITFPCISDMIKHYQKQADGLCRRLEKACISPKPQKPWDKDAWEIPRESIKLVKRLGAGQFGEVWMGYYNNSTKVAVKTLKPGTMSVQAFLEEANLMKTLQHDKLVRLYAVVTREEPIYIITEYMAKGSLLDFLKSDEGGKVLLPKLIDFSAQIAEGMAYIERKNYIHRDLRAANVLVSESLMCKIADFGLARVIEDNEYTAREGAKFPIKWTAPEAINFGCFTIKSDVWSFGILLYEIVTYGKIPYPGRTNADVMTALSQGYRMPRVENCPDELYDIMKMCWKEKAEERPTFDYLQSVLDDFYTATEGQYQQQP
Chain of Ribosomal protein S6 kinase alpha-1 (Homo sapiens) (Q15418 whole entry): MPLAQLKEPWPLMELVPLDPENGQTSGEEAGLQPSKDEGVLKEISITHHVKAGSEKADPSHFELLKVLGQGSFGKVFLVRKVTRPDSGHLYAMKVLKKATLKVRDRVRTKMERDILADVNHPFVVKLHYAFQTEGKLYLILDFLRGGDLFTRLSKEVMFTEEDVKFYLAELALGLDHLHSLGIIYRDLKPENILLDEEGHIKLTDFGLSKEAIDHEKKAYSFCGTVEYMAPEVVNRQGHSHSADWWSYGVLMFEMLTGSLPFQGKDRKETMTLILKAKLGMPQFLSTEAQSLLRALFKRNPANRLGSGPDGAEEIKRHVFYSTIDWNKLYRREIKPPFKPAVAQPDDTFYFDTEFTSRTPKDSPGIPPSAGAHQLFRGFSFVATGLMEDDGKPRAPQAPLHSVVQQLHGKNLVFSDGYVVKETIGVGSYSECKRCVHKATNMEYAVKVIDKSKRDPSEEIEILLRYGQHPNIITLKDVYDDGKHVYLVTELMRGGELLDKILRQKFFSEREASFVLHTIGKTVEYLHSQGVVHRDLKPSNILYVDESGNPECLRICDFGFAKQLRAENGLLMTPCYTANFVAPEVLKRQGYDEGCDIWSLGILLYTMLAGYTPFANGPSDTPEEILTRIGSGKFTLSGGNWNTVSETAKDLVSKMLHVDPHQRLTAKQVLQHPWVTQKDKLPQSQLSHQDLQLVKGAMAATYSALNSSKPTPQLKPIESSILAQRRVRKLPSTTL
Chain of Ribosomal protein S6 kinase alpha-5 (Homo sapiens) (O75582 whole entry, looked up): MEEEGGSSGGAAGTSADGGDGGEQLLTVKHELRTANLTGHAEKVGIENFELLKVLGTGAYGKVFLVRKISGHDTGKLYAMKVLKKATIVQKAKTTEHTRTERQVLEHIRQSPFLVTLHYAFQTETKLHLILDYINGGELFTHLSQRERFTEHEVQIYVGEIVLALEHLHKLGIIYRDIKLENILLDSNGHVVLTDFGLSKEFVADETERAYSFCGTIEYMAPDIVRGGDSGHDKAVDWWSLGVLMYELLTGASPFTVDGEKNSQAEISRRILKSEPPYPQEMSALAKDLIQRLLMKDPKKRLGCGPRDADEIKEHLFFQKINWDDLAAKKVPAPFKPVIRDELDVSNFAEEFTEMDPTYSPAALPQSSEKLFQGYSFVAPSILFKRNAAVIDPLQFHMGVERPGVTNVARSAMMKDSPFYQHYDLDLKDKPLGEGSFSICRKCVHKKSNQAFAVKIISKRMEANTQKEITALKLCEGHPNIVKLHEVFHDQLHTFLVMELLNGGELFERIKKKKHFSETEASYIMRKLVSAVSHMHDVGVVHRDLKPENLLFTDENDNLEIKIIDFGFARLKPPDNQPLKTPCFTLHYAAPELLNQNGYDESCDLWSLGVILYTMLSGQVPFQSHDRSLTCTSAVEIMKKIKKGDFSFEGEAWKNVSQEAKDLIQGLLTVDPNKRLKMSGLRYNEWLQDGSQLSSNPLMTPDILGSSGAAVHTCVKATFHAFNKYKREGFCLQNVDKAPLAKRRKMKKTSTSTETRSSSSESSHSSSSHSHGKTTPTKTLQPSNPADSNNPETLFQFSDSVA
Chain of Serine/threonine-protein kinase Chk2 (O96017 whole entry): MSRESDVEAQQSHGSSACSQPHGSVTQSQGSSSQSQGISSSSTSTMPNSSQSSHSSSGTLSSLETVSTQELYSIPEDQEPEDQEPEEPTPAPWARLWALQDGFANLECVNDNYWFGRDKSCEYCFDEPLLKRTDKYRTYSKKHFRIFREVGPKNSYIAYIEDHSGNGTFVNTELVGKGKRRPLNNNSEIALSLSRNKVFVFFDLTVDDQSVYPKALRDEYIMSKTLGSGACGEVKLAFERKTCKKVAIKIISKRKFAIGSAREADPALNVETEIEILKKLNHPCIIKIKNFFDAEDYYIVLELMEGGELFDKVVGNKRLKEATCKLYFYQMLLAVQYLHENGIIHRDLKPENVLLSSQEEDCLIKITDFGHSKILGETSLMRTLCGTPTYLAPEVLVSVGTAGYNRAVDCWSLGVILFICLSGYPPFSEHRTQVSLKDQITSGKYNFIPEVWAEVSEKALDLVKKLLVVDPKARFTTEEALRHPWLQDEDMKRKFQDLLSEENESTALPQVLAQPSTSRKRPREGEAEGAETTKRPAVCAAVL
Chain of Mitogen-activated protein kinase 1 (Homo sapiens) (P28482 whole entry): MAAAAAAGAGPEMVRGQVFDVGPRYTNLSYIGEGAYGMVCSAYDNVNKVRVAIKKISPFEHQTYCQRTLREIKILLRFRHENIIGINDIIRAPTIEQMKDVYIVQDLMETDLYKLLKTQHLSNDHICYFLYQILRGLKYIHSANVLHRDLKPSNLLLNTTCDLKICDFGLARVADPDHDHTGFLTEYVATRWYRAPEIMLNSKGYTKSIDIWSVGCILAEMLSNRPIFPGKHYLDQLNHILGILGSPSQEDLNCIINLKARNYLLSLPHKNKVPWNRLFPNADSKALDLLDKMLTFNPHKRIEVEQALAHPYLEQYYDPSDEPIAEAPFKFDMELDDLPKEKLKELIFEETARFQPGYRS
Chain of Proto-oncogene tyrosine-protein kinase Src (P12931 2-536 limits assumed): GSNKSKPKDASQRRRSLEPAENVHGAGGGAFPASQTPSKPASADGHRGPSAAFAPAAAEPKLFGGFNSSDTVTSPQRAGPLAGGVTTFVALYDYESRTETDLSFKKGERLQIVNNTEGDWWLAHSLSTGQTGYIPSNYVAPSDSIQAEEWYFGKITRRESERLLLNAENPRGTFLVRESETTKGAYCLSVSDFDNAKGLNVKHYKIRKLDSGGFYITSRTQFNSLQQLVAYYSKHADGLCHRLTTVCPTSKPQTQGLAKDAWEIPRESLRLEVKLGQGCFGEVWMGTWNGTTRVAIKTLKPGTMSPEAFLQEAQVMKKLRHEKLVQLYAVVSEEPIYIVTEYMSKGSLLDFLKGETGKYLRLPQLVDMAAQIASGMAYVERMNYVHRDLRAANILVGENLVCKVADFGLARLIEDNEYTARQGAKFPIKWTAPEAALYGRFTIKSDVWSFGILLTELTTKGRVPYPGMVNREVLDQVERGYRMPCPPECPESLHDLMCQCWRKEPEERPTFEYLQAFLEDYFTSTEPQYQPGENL

As for `CC(C)(C)c1cc2nn(-c3ccccc3)c(N)c2c(=O)[nH]1`, the inhibition worked out at 8% in [1]; 8% in [2]; 1% in [3]; 7% in assay [4]; 3% in assay [5]; 18% in [6]. Also, the inhibition is 21% in assay [7]; 9% in assay [8]; -1% in assay [9]; 31% in assay [10]; 5% in [11]; 5% in assay [12]. Also, the inhibition was 9% in assay [13]; 13% in assay [14]; 85% in [15]; -1% in assay [16]; 7% in [17]; 6% in [18].

As to `Cc1cc2[nH]nc(N)c2c(=O)[nH]1`, the inhibition in assay [1] turned out to be 3%; in assay [2], 6%; in assay [3] it was 57%; in assay [4], 14%; in assay [5], 8%; in assay [6], 0%. Besides, the inhibition in assay [7] stood at 4%; in assay [8], 2%; in assay [9], 56%; in assay [10] it was 18%; in assay [11] it was 27%; in [12], 6%. The inhibition is 23% in [13]; 12% in assay [14]; -7% in [15]; 10% in [16]; -3% in [17]; 30% in assay [18].

As for `COC(=O)CCc1c(C)[nH]c(=O)c2c(N)nn(C)c12`, the inhibition in assay [1] is 6%; in assay [2], 9%; in assay [3], 3%; in [4], 13%; in assay [5] it was 3%; in assay [6], 5%. In addition, the inhibition is 10% in assay [7]; 7% in assay [8]; 7% in [9]; 17% in assay [10]; -1% in assay [11]; -5% in assay [12]. Also, the inhibition in [13] is 9%; in assay [14] it was 11%; in assay [15] it was -1%; in [16] it was 14%; in [17], 5%; in assay [18] it was 11%.

Consider `Nc1n[nH]c2cc(-c3cccnc3)[nH]c(=O)c12`, for which the inhibition in assay [1] is 39%; in assay [2], 34%; in assay [3] it was 35%; in assay [4] it was 46%; in assay [5], 8%; in [6], 14%. Besides, the inhibition was determined as 19% in assay [7]; 24% in [8]; 36% in assay [9]; 71% in assay [10]; 27% in [11]; 11% in assay [12]. In addition, the inhibition in assay [13] is 42%; in assay [14] it was 37%; in assay [15] it was 3%; in assay [16], 1%; in assay [17], 7%; in [18] it was 40%.

For the compound `Cc1cc2c(c(N)nn2C)c(N2CC[C@H](O)C2)n1`, the inhibition was determined as 5% in assay [1]; 1% in assay [2]; 4% in [3]; 3% in assay [4]; 4% in assay [5]; 2% in [6]. Moreover, the inhibition was 2% in assay [7]; 1% in assay [8]; 4% in [9]; -6% in [10]; -2% in assay [11]; -5% in assay [12]. Moreover, the inhibition was 0% in assay [13]; -4% in [14]; 0% in assay [15]; 19% in [16]; 7% in assay [17]; 2% in assay [18].

`COc1ccc(-c2cc3[nH]nc(N)c3c(=O)[nH]2)cc1`: the inhibition is 56% in assay [1]; 54% in assay [2]; 82% in assay [3]; 59% in [4]; 11% in assay [5]; 12% in assay [6]. Further, the inhibition in [7] worked out at 13%; in assay [8], 50%; in assay [9] it was 62%; in assay [10] it was 78%; in [11] it was 43%; in assay [12] it was 7%. Also, the inhibition amounted to 49% in assay [13]; 55% in [14]; 0% in assay [15]; 7% in [16]; 21% in [17]; 59% in assay [18].

As for `COCCNc1nc(C)cc2c1c(N)nn2C`, the inhibition in assay [1] is 6%; in [2], 1%; in [3], 19%; in [4], 2%; in assay [5], -3%; in assay [6], 8%. Moreover, the inhibition was 5% in assay [7]; -1% in [8]; 0% in [9]; 1% in [10]; -2% in [11]; -4% in assay [12]. Besides, the inhibition in assay [13] is 15%; in assay [14], -8%; in assay [15] it was 1%; in assay [16], -10%; in assay [17] it was 6%; in assay [18] it was 6%.

`Cc1cc2[nH]nc(N)c2c(N2CCCCC2)n1`: the inhibition came out at 45% in [1]; 48% in assay [2]; 86% in assay [3]; 33% in assay [4]; 11% in [5]; 6% in [6]. Further, the inhibition was 6% in assay [7]; 53% in assay [8]; 87% in assay [9]; 55% in [10]; 33% in [11]; 46% in [12]. In addition, the inhibition in assay [13] was 84%; in [14] it was 18%; in [15], 1%; in [16] it was 43%; in assay [17], 36%; in assay [18] it was -1%.

For orientation: inhibition means the drop in the measured response relative to a control, in per cent.
